From ChEMBL document CHEMBL4229515, “A novel synthesis of 2-arylbenzimidazoles in molecular sieves-MeOH system and their antitubercular activity” (Bioorg Med Chem, 2018)
In brackets after ≈: the same amount, converted by molar mass.

Columns and labels:
[1] = Lipophilicity, log P of the compound; assay type: physicochemical; settings: octanol/water; read-out: logP
[2] = system: Mycobacterium tuberculosis; test: Antimycobacterial activity against Mycobacterium tuberculosis H37Rv by BACTEC 460 radiometric method; assay type: functional
How it was run: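 Radiometric BACTEC assay against the H37Rv strain, run per a previously reported method. Positive controls were rifampicin, streptomycin and isoniazid. The MIC was read in µM.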

Mus musculus [3] = test: Acute toxicity in Swiss albino mouse assessed as effect on body weight at 5 mg/kg, po after 7 days (reference value: 28.25 +/- 0.54 g); assay type: organism-based; settings: in vivo, 168 h
Mus musculus [4] = test: Acute toxicity in Swiss albino mouse assessed as effect on RBC count at 5 mg/kg, po after 7 days (reference value: 7.61 +/- 0.54 10^6/mm3); assay type: organism-based; settings: in vivo, 168 h
Mus musculus [5] = test: Acute toxicity in Swiss albino mouse assessed as effect on WBC count at 5 mg/kg, po after 7 days (reference value: 7.47 +/- 1.61 10^3/mm3); assay type: organism-based; settings: in vivo, 168 h
Mus musculus [6] = test: Acute toxicity in Swiss albino mouse assessed as effect on SGOT levels at 5 mg/kg, po after 7 days (reference value: 15.11 +/- 1.25 U/L); assay type: organism-based; settings: in vivo, 168 h
Mus musculus [7] = test: Acute toxicity in Swiss albino mouse assessed as effect on ALKP levels at 5 mg/kg, po after 7 days (reference value: 219.20 +/- 5.9 U/L); assay type: organism-based; settings: in vivo, 168 h
Mus musculus [8] = test: Acute toxicity in Swiss albino mouse assessed as effect on triglyceride levels at 5 mg/kg, po after 7 days (reference value: 45.21 +/- 2.95 mg/dL); assay type: organism-based; settings: in vivo, 168 h
Mus musculus [9] = test: Acute toxicity in Swiss albino mouse assessed as effect on RBC count at 50 mg/kg, po after 7 days (reference value: 7.61 +/- 0.54 10^6/mm3); assay type: organism-based; settings: in vivo, 168 h
Mus musculus [10] = test: Acute toxicity in Swiss albino mouse assessed as effect on WBC count at 50 mg/kg, po after 7 days (reference value: 7.47 +/- 1.61 10^3/mm3); assay type: organism-based; settings: in vivo, 168 h
Mus musculus [11] = test: Acute toxicity in Swiss albino mouse assessed as effect on SGOT levels at 50 mg/kg, po after 7 days (reference value: 15.11 +/- 1.25 U/L); assay type: organism-based; settings: in vivo, 168 h
Mus musculus [12] = test: Acute toxicity in Swiss albino mouse assessed as effect on MDA levels per mg of tissue protein at 50 mg/kg, po after 7 days (reference value: 0.24 +/- 0.05 nmol); assay type: organism-based; settings: in vivo, 168 h
Mus musculus [13] = test: Acute toxicity in Swiss albino mouse assessed as effect on body weight at 300 mg/kg, po after 7 days (reference value: 28.25 +/- 0.54 g); assay type: organism-based; settings: in vivo, 168 h
Mus musculus [14] = test: Acute toxicity in Swiss albino mouse assessed as effect on RBC count at 300 mg/kg, po after 7 days (reference value: 7.61 +/- 0.54 10^6/mm3); assay type: organism-based; settings: in vivo, 168 h
Mus musculus [15] = test: Acute toxicity in Swiss albino mouse assessed as effect on SGPT levels at 300 mg/kg, po after 7 days (reference value: 16.08 +/- 1.38 U/L); assay type: organism-based; settings: in vivo, 168 h
Mus musculus [16] = test: Acute toxicity in Swiss albino mouse assessed as effect on SGOT levels at 300 mg/kg, po after 7 days (reference value: 15.11 +/- 1.25 U/L); assay type: organism-based; settings: in vivo, 168 h
Mus musculus [17] = test: Acute toxicity in Swiss albino mouse assessed as effect on tissue protein levels at 300 mg/kg, po after 7 days (reference value: 0.06 +/- 0.004 mg/mL); assay type: organism-based; settings: in vivo, 168 h
Mus musculus [18] = test: Acute toxicity in Swiss albino mouse assessed as effect on GSH levels per mg of tissue protein at 300 mg/kg, po after 7 days (reference value: 17.64 +/- 1.03 micromol); assay type: organism-based; settings: in vivo, 168 h
Mus musculus [19] = test: Acute toxicity in Swiss albino mouse assessed as effect on WBC count at 1000 mg/kg, po after 7 days (reference value: 7.47 +/- 1.61 10^3/mm3); assay type: organism-based; settings: in vivo, 168 h
Mus musculus [20] = test: Acute toxicity in Swiss albino mouse assessed as effect on SGOT levels at 1000 mg/kg, po after 7 days (reference value: 15.11 +/- 1.25 U/L); assay type: organism-based; settings: in vivo, 168 h
Mus musculus [21] = test: Acute toxicity in Swiss albino mouse assessed as effect on triglyceride levels at 1000 mg/kg, po after 7 days (reference value: 45.21 +/- 2.95 mg/dL); assay type: organism-based; settings: in vivo, 168 h
Mus musculus [22] = test: Acute toxicity in Swiss albino mouse assessed as effect on serum protein levels at 1000 mg/kg, po after 7 days (reference value: 0.10 +/- 0.004 mg/mL); assay type: organism-based; settings: in vivo, 168 h
Mus musculus [23] = test: Acute toxicity in Swiss albino mouse assessed as effect on tissue protein levels at 1000 mg/kg, po after 7 days (reference value: 0.06 +/- 0.004 mg/mL); assay type: organism-based; settings: in vivo, 168 h
Mus musculus [24] = test: Acute toxicity in Swiss albino mouse assessed as effect on GSH levels per mg of tissue protein at 1000 mg/kg, po after 7 days (reference value: 17.64 +/- 1.03 micromol); assay type: organism-based; settings: in vivo, 168 h
Mus musculus [25] = test: Acute toxicity in Swiss albino mouse assessed as change in morbidity up to 300 mg/kg, po measured over 7 days; assay type: organism-based; settings: in vivo, 168 h
How it was run: (§1)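 Single acute oral dose of 5, 50, 300 or 1000 mg/kg body weight, with an untreated control group; n=6 mice per group. Animals observed for 7 days for morbidity, mortality, behaviour and body weight. At the end, blood and serum were analysed, and organs were examined grossly with absolute and relative weights. Data are mean±SE; P<0.05 was taken as significant versus control and the lower-dose groups.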

[26] = Acute toxicity in Swiss albino mouse assessed as mortality at 1000 mg/kg, po measured over 7 days; assay type: organism-based; settings: in vivo, read-out: Activity; how it was run: as §1
Mus musculus [27] = test: Acute toxicity in Swiss albino mouse assessed as depression at 1000 mg/kg, po measured over 7 days; assay type: organism-based; settings: in vivo, 168 h; how it was run: as §1
Mus musculus [28] = test: Acute toxicity in Swiss albino mouse assessed as inactivity at 1000 mg/kg, po measured over 7 days; assay type: organism-based; settings: in vivo, 168 h; how it was run: as §1
Mus musculus [29] = test: Acute toxicity in Swiss albino mouse assessed as effect on absolute liver weight at 5 to 1000 mg/kg, po after 7 days; assay type: organism-based; settings: in vivo, 168 h; how it was run: as §1
Mus musculus [30] = test: Acute toxicity in Swiss albino mouse assessed as effect on absolute brain weight at 5 to 1000 mg/kg, po after 7 days; assay type: organism-based; settings: in vivo, 168 h; how it was run: as §1
Mus musculus [31] = test: Acute toxicity in Swiss albino mouse assessed as effect on absolute kidney weight at 5 to 1000 mg/kg, po after 7 days; assay type: organism-based; settings: in vivo, 168 h; how it was run: as §1
Mus musculus [32] = test: Acute toxicity in Swiss albino mouse assessed as effect on absolute heart weight at 5 to 1000 mg/kg, po after 7 days; assay type: organism-based; settings: in vivo, 168 h; how it was run: as §1
Mus musculus [33] = test: Acute toxicity in Swiss albino mouse assessed as effect on relative liver weight at 1000 mg/kg, po after 7 days; assay type: organism-based; settings: in vivo, 168 h; how it was run: as §1
Mus musculus [34] = test: Acute toxicity in Swiss albino mouse assessed as effect on relative lung weight at 5 to 1000 mg/kg, po after 7 days; assay type: organism-based; settings: in vivo, 168 h; how it was run: as §1
Mus musculus [35] = test: Acute toxicity in Swiss albino mouse assessed as effect on relative spleen weight at 5 to 1000 mg/kg, po after 7 days; assay type: organism-based; settings: in vivo, 168 h; how it was run: as §1
Mus musculus [36] = test: Acute toxicity in Swiss albino mouse assessed as effect on relative kidney weight at 5 to 1000 mg/kg, po after 7 days; assay type: organism-based; settings: in vivo, 168 h; how it was run: as §1
Mus musculus [37] = test: Acute toxicity in Swiss albino mouse assessed as effect on relative heart weight at 5 to 1000 mg/kg, po after 7 days; assay type: organism-based; settings: in vivo, 168 h; how it was run: as §1

Structure (SMILES): COc1ccc2c(c1)nc(-c1ccccc1OC)n2Cc1ccccc1OC
- logP [1]: 4.45
- MIC [2]: 16 µM (≈ 5.99 µg/mL)
- Activity (Mus musculus [3]): 28.47 g
- Activity (Mus musculus [4]): 6.92 10^6/mm3
- Activity (Mus musculus [5]): 7.72 10^3/mm3
- Activity (Mus musculus [6]): 11.96 U/L
- Activity (Mus musculus [7]): 172.1 U/L
- Activity (Mus musculus [8]): 48.61 mg/dL
- Activity (Mus musculus [9]): 7.44 10^6/mm3
- Activity (Mus musculus [10]): 6.33 10^3/mm3
- Activity (Mus musculus [11]): 11.5 U/L
- Activity (Mus musculus [12]): 0.32 nmol
- Activity (Mus musculus [13]): 25.47 g
- Activity (Mus musculus [14]): 6.87 10^6/mm3
- Activity (Mus musculus [15]): 12.26 U/L
- Activity (Mus musculus [16]): 11.11 U/L
- Activity (Mus musculus [17]): 0.05 mg/mL
- Activity (Mus musculus [18]): 19.37 µmol
- Activity (Mus musculus [19]): 6.67 10^3/mm3
- Activity (Mus musculus [20]): 11.83 U/L
- Activity (Mus musculus [21]): 57.01 mg/dL
- Activity (Mus musculus [22]): 0.09 mg/mL
- Activity (Mus musculus [23]): 0.05 mg/mL
- Activity (Mus musculus [24]): 19.34 µmol
- Activity (Mus musculus [25]): Non-Toxic
- mortality at 168 h [26]: 50%
- Activity (Mus musculus [27]): Non-Toxic
- Activity (Mus musculus [28]): Non-Toxic
- Activity (Mus musculus [29]): Non-Toxic
- Activity (Mus musculus [30]): Non-Toxic
- Activity (Mus musculus [31]): Non-Toxic
- Activity (Mus musculus [32]): Non-Toxic
- Activity (Mus musculus [33]): Toxic
- Activity (Mus musculus [34]): Non-Toxic
- Activity (Mus musculus [35]): Non-Toxic
- Activity (Mus musculus [36]): Non-Toxic
- Activity (Mus musculus [37]): Non-Toxic
